Tested on: Pseudomonas aeruginosa
Experiment: Antimicrobial activity against extended spectrum beta-lactamases-producing Pseudomonas aeruginosa 10-5 after 18-24 hrs by two-fold serial dilution method
Assay type: functional
Outline: (§1)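 Agar-medium twofold serial dilution against Gram-positive and Gram-negative strains; MIC taken as the lowest compound concentration giving complete inhibition of bacterial growth after incubation at 35 °C for 18-24 h.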

Row | SMILES | MIC [µg/mL]
1 | CS(=O)(=O)O.NCC1CN(c2nc3c(cc2F)c(=O)c(C(=O)O)cn3C2CC2)C/C1=N\OCc1ccccc1 (racemic) | 8

Tested on: Staphylococcus aureus
Experiment: Antimicrobial activity against extended spectrum beta-lactamases-producing methicillin-resistant Staphylococcus aureus 10-15 after 18-24 hrs by two-fold serial dilution method
Assay type: functional
Outline: (§2)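 Agar twofold serial dilution MIC against clinical isolates. MIC was taken as the lowest concentration giving complete inhibition of bacterial growth after incubation at 35 °C for 18-24 h.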

Row | SMILES | MIC [µg/mL]
2 | CS(=O)(=O)O.NCC1CN(c2nc3c(cc2F)c(=O)c(C(=O)O)cn3C2CC2)C/C1=N\OCc1ccccc1 (racemic) | 0.5

Tested on: Escherichia coli
Experiment: Antimicrobial activity against extended spectrum beta-lactamases-producing Escherichia coli 10-3 after 18-24 hrs by two-fold serial dilution method
Assay type: functional
Outline: as §1

Row | SMILES | MIC [µg/mL]
3 | CS(=O)(=O)O.NCC1CN(c2nc3c(cc2F)c(=O)c(C(=O)O)cn3C2CC2)C/C1=N\OCc1ccccc1 (racemic) | 32

Tested on: Staphylococcus epidermidis
Experiment: Antimicrobial activity against extended spectrum beta-lactamases-producing methicillin-sensitive Staphylococcus epidermidis 10-13 after 18-24 hrs by two-fold serial dilution method
Assay type: functional
Outline: as §1

Row | SMILES | MIC [µg/mL]
4 | CS(=O)(=O)O.NCC1CN(c2nc3c(cc2F)c(=O)c(C(=O)O)cn3C2CC2)C/C1=N\OCc1ccccc1 (racemic) | 0.06

Tested on: Escherichia coli
Experiment: Antimicrobial activity against Escherichia coli 10-1 after 18-24 hrs by two-fold serial dilution method
Assay type: functional
Outline: as §1

Row | SMILES | MIC [µg/mL]
5 | CS(=O)(=O)O.NCC1CN(c2nc3c(cc2F)c(=O)c(C(=O)O)cn3C2CC2)C/C1=N\OCc1ccccc1 (racemic) | 16

Tested on: Enterococcus faecium
Experiment: Antimicrobial activity against Enterococcus faecium 10-9 after 18-24 hrs by two-fold serial dilution method
Assay type: functional
Outline: as §1

Row | SMILES | MIC [µg/mL]
6 | CS(=O)(=O)O.NCC1CN(c2nc3c(cc2F)c(=O)c(C(=O)O)cn3C2CC2)C/C1=N\OCc1ccccc1 (racemic) | 8

Tested on: Staphylococcus aureus
Experiment: Antimicrobial activity against extended spectrum beta-lactamases-producing methicillin-resistant Staphylococcus aureus 10-11 after 18-24 hrs by two-fold serial dilution method
Assay type: functional
Outline: as §2

Row | SMILES | MIC [µg/mL]
7 | CS(=O)(=O)O.NCC1CN(c2nc3c(cc2F)c(=O)c(C(=O)O)cn3C2CC2)C/C1=N\OCc1ccccc1 (racemic) | 4

Tested on: Klebsiella pneumoniae
Experiment: Antimicrobial activity against extended spectrum beta-lactamases-producing Klebsiella pneumoniae 10-2 after 18-24 hrs by two-fold serial dilution method
Assay type: functional
Outline: as §1

Row | SMILES | MIC [µg/mL]
8 | CS(=O)(=O)O.NCC1CN(c2nc3c(cc2F)c(=O)c(C(=O)O)cn3C2CC2)C/C1=N\OCc1ccccc1 (racemic) | 64

Tested on: Staphylococcus epidermidis
Experiment: Antimicrobial activity against extended spectrum beta-lactamases-producing methicillin-resistant Staphylococcus epidermidis 10-13 after 18-24 hrs by two-fold serial dilution method
Assay type: functional
Outline: as §2

Row | SMILES | MIC [µg/mL]
9 | CS(=O)(=O)O.NCC1CN(c2nc3c(cc2F)c(=O)c(C(=O)O)cn3C2CC2)C/C1=N\OCc1ccccc1 (racemic) | 1

Tested on: Streptococcus pneumoniae
Experiment: Antimicrobial activity against extended spectrum beta-lactamases-producing Streptococcus pneumoniae 10-1 after 18-24 hrs by two-fold serial dilution method
Assay type: functional
Outline: as §1

Row | SMILES | MIC [µg/mL]
10 | CS(=O)(=O)O.NCC1CN(c2nc3c(cc2F)c(=O)c(C(=O)O)cn3C2CC2)C/C1=N\OCc1ccccc1 (racemic) | 0.25

Tested on: Escherichia coli
Experiment: Antimicrobial activity against Escherichia coli ATCC 25922 after 18-24 hrs by two-fold serial dilution method
Assay type: functional
Outline: as §1

Row | SMILES | MIC [µg/mL]
11 | CS(=O)(=O)O.NCC1CN(c2nc3c(cc2F)c(=O)c(C(=O)O)cn3C2CC2)C/C1=N\OCc1ccccc1 (racemic) | 0.03

Tested on: Enterococcus faecalis
Experiment: Antimicrobial activity against Enterococcus faecalis 10-6 after 18-24 hrs by two-fold serial dilution method
Assay type: functional
Outline: as §1

Row | SMILES | MIC [µg/mL]
12 | CS(=O)(=O)O.NCC1CN(c2nc3c(cc2F)c(=O)c(C(=O)O)cn3C2CC2)C/C1=N\OCc1ccccc1 (racemic) | 4

Tested on: Pseudomonas aeruginosa
Experiment: Antimicrobial activity against Pseudomonas aeruginosa 10-12 after 18-24 hrs by two-fold serial dilution method
Assay type: functional
Outline: as §1

Row | SMILES | MIC [µg/mL]
13 | CS(=O)(=O)O.NCC1CN(c2nc3c(cc2F)c(=O)c(C(=O)O)cn3C2CC2)C/C1=N\OCc1ccccc1 (racemic) | 4

Tested on: Pseudomonas aeruginosa
Experiment: Antimicrobial activity against extended spectrum beta-lactamases-producing Pseudomonas aeruginosa 10-20 after 18-24 hrs by two-fold serial dilution method
Assay type: functional
Outline: as §1

Row | SMILES | MIC [µg/mL]
14 | CS(=O)(=O)O.NCC1CN(c2nc3c(cc2F)c(=O)c(C(=O)O)cn3C2CC2)C/C1=N\OCc1ccccc1 (racemic) | 2

Tested on: Escherichia coli
Experiment: Antimicrobial activity against Escherichia coli 10-3 after 18-24 hrs by two-fold serial dilution method
Assay type: functional
Outline: as §1

Row | SMILES | MIC [µg/mL]
15 | CS(=O)(=O)O.NCC1CN(c2nc3c(cc2F)c(=O)c(C(=O)O)cn3C2CC2)C/C1=N\OCc1ccccc1 (racemic) | 8

Tested on: Klebsiella pneumoniae
Experiment: Antimicrobial activity against Klebsiella pneumoniae 10-4 after 18-24 hrs by two-fold serial dilution method
Assay type: functional
Outline: as §1

Row | SMILES | MIC [µg/mL]
16 | CS(=O)(=O)O.NCC1CN(c2nc3c(cc2F)c(=O)c(C(=O)O)cn3C2CC2)C/C1=N\OCc1ccccc1 (racemic) | 128

Tested on: Staphylococcus aureus
Experiment: Antimicrobial activity against extended spectrum beta-lactamases-producing methicillin-sensitive Staphylococcus aureus 10-13 after 18-24 hrs by two-fold serial dilution method
Assay type: functional
Outline: as §1

Row | SMILES | MIC [µg/mL]
17 | CS(=O)(=O)O.NCC1CN(c2nc3c(cc2F)c(=O)c(C(=O)O)cn3C2CC2)C/C1=N\OCc1ccccc1 (racemic) | 0.015

Tested on: Pseudomonas aeruginosa
Experiment: Antimicrobial activity against extended spectrum beta-lactamases-producing Pseudomonas aeruginosa 10-9 after 18-24 hrs by two-fold serial dilution method
Assay type: functional
Outline: as §1

Row | SMILES | MIC [µg/mL]
18 | CS(=O)(=O)O.NCC1CN(c2nc3c(cc2F)c(=O)c(C(=O)O)cn3C2CC2)C/C1=N\OCc1ccccc1 (racemic) | 2
